# HTR2A ag: mouse Htr2a agonists via beta-arrestin recruitment, primary screen, cell-based, luminescence. 360,000 tested, 0.66% active. AID 624169, 2012. activation, % at 7.6 µM. 5-hydroxytryptamine receptor 2A (Mus musculus), P35363. CHO-K1 mHTR2A beta-arrestin complementation; percent of 30 µM serotonin response;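 active = activation above a run cutoff, the mean activation of all tested compounds plus 3 SD, cut at about 14% in these data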;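 also: 0% = plate median of compound wells and 100% = 30 µM serotonin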
# Target sequence (P35363 whole entry, looked up): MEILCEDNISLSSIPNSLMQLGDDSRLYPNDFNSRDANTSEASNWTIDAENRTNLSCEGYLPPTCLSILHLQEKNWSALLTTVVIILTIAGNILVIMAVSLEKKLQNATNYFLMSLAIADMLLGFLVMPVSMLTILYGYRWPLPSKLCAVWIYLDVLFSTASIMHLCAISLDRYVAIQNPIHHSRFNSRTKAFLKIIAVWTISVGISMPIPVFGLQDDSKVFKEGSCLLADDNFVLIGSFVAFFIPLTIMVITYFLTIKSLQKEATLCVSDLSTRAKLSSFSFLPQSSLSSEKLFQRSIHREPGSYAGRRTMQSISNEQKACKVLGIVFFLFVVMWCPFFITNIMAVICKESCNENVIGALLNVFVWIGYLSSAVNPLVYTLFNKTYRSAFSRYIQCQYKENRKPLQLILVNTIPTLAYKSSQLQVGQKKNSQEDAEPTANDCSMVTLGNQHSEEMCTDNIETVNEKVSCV
# MC4R antagonist: MC4R antagonists of cAMP signaling, primary screen, cell-based, TR-FRET, antagonist arm of biased-ligand search | Melanocortin receptor 4 (Homo sapiens), P32245 | MC4R-expressing cells, MTII-stimulated cAMP, LANCE TR-FRET | 360,000 tested, 0.48% active | inhibition, % at 6.5 µM;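 active = inhibition above its plate's cutoff, the mean of tested wells on that plate plus 3 SD, cut at about 29% in these data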;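 also: 0% = Melanotan II alone and 100% = Melanotan II plus saturating MCL0020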
#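 Material: U2OS-MC4R stable cell line | Reagent: Melanotan II challenge after compound preincubation | Doses: One concentration, 6.5 µM nominal | Incubation: 30-min compound preincubation, 1-h Melanotan II challenge, 1-h detection, room temperature | Signal: TR-FRET cAMP assay | Replicates: One well per compound, no replicates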
# MC4R ag barr: MC4R agonists recruiting beta-arrestin, primary screen, cell-based, luminescence, agonist arm of biased-ligand search | Melanocortin receptor 4 (Homo sapiens), P32245 | U2OS MC4R beta-arrestin complementation; percent of melanotan II response, DMSO zero | activation, % at 8.9 µM | 360,000 tested, 0.98% active | AID 540308, 2011;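 active = activation above a per-plate cutoff, the mean activation of sample wells on that plate plus 3 SD, cut at about 8% in these data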
# AHR act: AHR activators, primary screen, cell-based, luminescence, luciferase reporter, human | AHR-responsive luciferase reporter cells | activation, % at 5 µM | 320,000 tested, 2.5% active | AID 2796, 2010; in the data active = activation above about 47%;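 also: 0% = vehicle wells and 100% = reference agonist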
# GAA850 FXN act: FXN promoter activators, primary screen, cell-based, luciferase luminescence, HEK293 lucGAA850 | HEK293 lucGAA850 FXN promoter luciferase reporter, 24 h; percent of 10 µM SAHA response | activation, % at 6 µM | 360,000 tested, 0.56% active | AID 540364, 2011;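 active = activation above the average of all compounds screened plus 3 SD, cutoff fixed separately per campaign, cut at about 7.5% in these data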;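 also: 0% = DMSO wells and 100% = 10 µM SAHA wells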
# MC4R barr ag: MC4R beta-arrestin agonists, retest, confirmation, cell-based, luminescence, U2OS; shares compounds with MC4R ag barr; U2OS MC4R beta-arrestin recruitment; scaled DMSO 0%, Melanotan II 100%; activation, % at 8.9 µM; 2,400 tested, 31% active; AID 602192, 2012;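 active = mean activation across replicates above the hit cutoff set in the earlier primary screen, cut at about 8% in these data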
# MOR DOR agonist: agonists of MOR-DOR heterodimerization, counter-screen for MC4R biased agonist project, cell-based, luminescence; shares compounds with MC4R ag barr; 2,400 tested, 5.8% active; AID 602194, 2012; U2OS PathHunter beta-arrestin, beta-gal luminescence; percent of deltorphin B response, DMSO zero; activation, % at 9.2 µM;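 active = mean activation across replicates exceeds the hit threshold derived in the earlier primary screen, cut at about 18% in these data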;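 also: 100% = deltorphin B at 0.9 µM final and 0% = DMSO alone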
# An asterisk follows results filed as active; nt = no result given. A selection: hits, their analogues and other compounds. The true share with any hit is near 4.7%.
SMILES,HTR2A ag,MC4R antagonist,MC4R ag barr,AHR act,GAA850 FXN act,MC4R barr ag,MOR DOR agonist
CC[C@@H](C)[C@H](CN[C@H](CNC)C(C)C)NC[C@@H](C)c1ccc(CC(C)C)cc1,-7.7,-0.9,45.2*,1.9,1.2,15.7*,7.7
COc1ccc(C(=O)N2CCN(Cc3ccccc3[N+](=O)[O-])CC2)cc1,2.2,5.5,-0.3,-0.5,0.5,nt,nt
Cc1ccccc1S(=O)(=O)N(C)C[C@@H]1OCc2cn(nn2)CCCC(=O)N([C@H](C)CO)C[C@H]1C,5.3,1.7,-0.5,nt,0.5,nt,nt
Clc1ccc(Cn2ncc3c(N4CCN(c5ccccc5)CC4)ncnc32)cc1,0.8,25.4,11.4*,nt,-1.3,16.8*,11.8
CCCCCOC(=O)Nc1ccc(S(=O)(=O)Nc2cccc([N+](=O)[O-])c2)cc1,-4.4,-3.1,13.6*,1.7,3.0,9.7*,7.5
O=C(NCCc1ccc(Cl)cc1)c1cc(-c2ccccn2)nc2ccccc12,-10.4,16.3,10.5*,12.7,0.4,5.4,5.1
CCOC(=O)C1(C)CCN1C(=O)c1ccco1 (stereo not drawn),1.2,13.6,-0.3,nt,0.8,nt,nt
O=C(CCN1C(=O)/C(=C/c2ccccc2F)SC1=S)NC1C=CS(=O)(=O)C1 (stereo not drawn),7.5,-2.7,10.3*,0.5,2.2,-1.0,2.0
O=C(Nc1ccccc1OC(F)F)c1oc2ccccc2c1COc1ccccc1,5.0,-19.8,27.0*,49.3*,4.2,13.8*,3.9
Cc1ccc(S(=O)(=O)N(CC(=O)N/N=C/c2ccccc2C(=O)O)c2cc(Cl)cc(Cl)c2)cc1,2.2,0.8,-1.6,-0.4,2.3,nt,nt
Cc1ccc(NC(=O)/C(C#N)=C/c2ccc(C)s2)c(C)c1,1.9,9.9,18.2*,-2.6,3.3,1.3,3.9
O=S(=O)(NCCS(=O)(=O)N1CCN(c2ccc(F)cc2)CC1)c1ccc(F)cc1,-3.6,-5.0,0.5,nt,-1.9,nt,nt
Cc1cc(N(C)C)cc(C)c1N=Nc1cc[n+]([O-])cc1,-1.6,-16.8,-3.2,nt,1.2,nt,nt
Cc1c(-c2cc(C(=O)O)no2)cnn1C,-1.2,-1.1,0.5,18.8,3.2,nt,nt
CC[C@H](C)[C@@H](C(=O)NCCCCCCCCCCC(=O)N1CCNCC1)n1cc(CCCCCN)nn1,-0.9,2.7,3.0,0.6,0.6,nt,nt
Nc1nc(CCl)nc(N(c2ccccc2)c2ccccc2)n1,4.2,14.4,18.4*,-0.9,-8.3,13.2*,31.4*
COc1ccc(C(C)=O)cc1COc1ccc(Cl)cc1Cl,-0.8,-6.8,11.0*,-4.9,-0.3,-0.3,2.1
CC(=O)Nc1cccc(-c2cc(NC=O)c3ncc(-c4ccc(C(C)=O)cc4)n3c2)c1,-3.0,3.5,-1.9,nt,-2.8,nt,nt
O=S(=O)(Nc1ccc(-n2cccc2)cc1)c1ccc(Cl)cc1Cl,2.6,3.1,11.1*,0.9,1.1,6.5,6.0
Cc1cccc(Nc2nnc(SCC(=O)NC(=O)Nc3ccc4c(c3)OCCO4)s2)c1,3.0,-1.1,21.6*,1.1,-0.3,11.3*,2.8
CC(=O)c1cccc(-c2cnc3c(NC=O)cc(-c4ccc(F)cc4)cn23)c1,0.6,5.2,14.1*,nt,0.5,15.0*,3.9
O=C1OC(c2ccccc2)(N(Nc2ccccc2)c2ccccc2)c2ccccc21 (stereo not drawn),-2.7,14.8,0.8,nt,0.8,nt,nt
Cc1cc(N2CCCCC2)nc2c(C)cccc12,-0.5,12.3,-3.2,3.2,1.5,nt,nt
COc1ccc(C(=O)N/C(=C\c2cn(C)c3ccccc23)C(=O)NCCCn2ccnc2)cc1,-6.5,-1.6,-2.2,-1.3,-1.8,nt,nt
